Data as given in ChEMBL document CHEMBL1130289, “Polyanion inhibitors of human immunodeficiency virus and other viruses. 5. Telomerized anionic surfactants derived from amino acids” (J Med Chem, 1997).

Legend:
[1] = tested on: Semliki Forest virus; test: Concentration required to inhibit forest induced cytopathicity in Vero cells by 50%; format: functional, organism-based
Summary of the method: (§1)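 Virus was added to the cell monolayers in the presence of compound. Incubation continued until the viral cytopathic effect was scored. IC50 is the concentration that reduced virus-induced cytopathicity by 50%.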

[2] = tested on: Tacaribe virus; test: Concentration required to inhibit Tacaribe induced cytopathicity in Vero cells by 50%; format: functional, cell-based; conditions: Mammarenavirus tacaribeense
[3] = tested on: Human alphaherpesvirus 1; test: Concentration required to inhibit HSV-1(KOS) induced cytopathicity in E6SM cells by 50%; conditions: Human alphaherpesvirus 1, E6SM
[4] = tested on: CEM-4; test: Cytotoxic concentration required to reduce the viability of uninfected cells by 50% after 5 days of incubation in the presence on CEM-4 cells.; format: functional; conditions: Homo sapiens, CEM-4, 120 h
Summary of the method: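 Uninfected CEM-4 cells were incubated with compound for 5 days. CC50 is the concentration that reduced viability by 50%. Values average at least two separate experiments.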

[5] = tested on: Human immunodeficiency virus 2; test: Concentration required to inhibit HIV-2 induced cytopathicity in MT-4 cells by 50%; format: functional, organism-based; conditions: Human immunodeficiency virus 2, MT4
Summary of the method: (§2)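 MT-4 cells were infected with HIV-1 (strain HTLV-IIIB/LAI) or HIV-2 (strain LAV-2 ROD) and exposed to compound. IC50 is the concentration that inhibited HIV-induced cytopathicity by 50%. Values are means of two separate experiments.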

[6] = tested on: Mammalian orthoreovirus 1; test: Concentration required to inhibit reovirus-1 induced cytopathicity in Vero cells by 50%; format: functional, organism-based; conditions: Mammalian orthoreovirus 1, Vero; summary of the method: as §1
[7] = tested on: Human alphaherpesvirus 2; test: Concentration required to inhibit HSV-2(G) induced cytopathicity in E6SM cells by 50%; conditions: Human alphaherpesvirus 2, E6SM
[8] = tested on: HEL; test: Minimum cytotoxic concentration required to cause a microscopically detectable alteration of normal cell morphology in HEL cells; format: functional, Homo sapiens
[9] = tested on: Poliovirus 1; test: Concentration required to inhibit Polio-1 induced cytopathicity in HeLa cells by 50%; format: functional, organism-based; conditions: Enterovirus C
[10] = tested on: Human alphaherpesvirus 1; test: Concentration required to inhibit HSV-1 TK-(B2006) induced cytopathicity in E6SM cells by 50%; conditions: Human alphaherpesvirus 1, E6SM
[11] = tested on: Coxsackievirus; test: Concentration required to inhibit Coxsackie induced cytopathicity in HeLa cells by 50%; format: functional, organism-based; summary of the method: as §1
[12] = tested on: HeLa; test: Minimum cytotoxic concentration required to cause a microscopically detectable alteration of normal cell morphology in HeLa cells; format: functional, Homo sapiens
Summary of the method: (§3)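 Uninfected E6SM, HeLa or Vero cells were exposed to compound and examined by microscopy. MCC is the lowest concentration causing a detectable alteration of normal cell morphology.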

[13] = tested on: Vero; test: Minimum cytotoxic concentration required to cause a microscopically detectable alteration of normal cell morphology in Vero cells; format: functional, Chlorocebus sabaeus; summary of the method: as §3
[14] = tested on: Human immunodeficiency virus 2; test: Concentration required to inhibit by 50% syncytium formation between MOLT-4 cells and HIV-2 (ROD) infected HUT-78 cells; format: functional, organism-based; conditions: Human immunodeficiency virus 2, MOLT-4
Summary of the method: (§4)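 Uninfected MOLT-4 cells were co-cultured with HUT-78 cells chronically infected with HIV-1 (IIIB) or HIV-2 (ROD), in the presence of compound. The end point was syncytium formation, and IC50 is the concentration giving 50% inhibition. Values are means of two separate experiments.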

[15] = tested on: Human betaherpesvirus 5; test: Concentration required to inhibit HCMV(AD169) induced cytopathicity in HEL cells by 50%; format: functional, organism-based; conditions: Human betaherpesvirus 5, HEL; summary of the method: as §1
[16] = tested on: Human immunodeficiency virus 1; test: Inhibitory concentration required to inhibit HIV-induced cytopathicity in CEM-4 cells by 50% based in the MTT assay; format: functional, organism-based; conditions: Human immunodeficiency virus 1, CEM-4
[17] = tested on: Human betaherpesvirus 5; test: Concentration required to inhibit HCMV(Davis) induced cytopathicity in HEL cells by 50%; format: functional, organism-based; conditions: Human betaherpesvirus 5, HEL; summary of the method: as §1
[18] = tested on: Human immunodeficiency virus 1; test: Concentration required to inhibit HIV-1 induced cytopathicity in MT-4 cells by 50%; format: functional, organism-based; conditions: Human immunodeficiency virus 1, MT4; summary of the method: as §2
[19] = tested on: Vesicular stomatitis virus; test: Concentration required to inhibit vesicular stomatitis induced cytopathicity in E6SM cells by 50%; format: functional, organism-based
[20] = tested on: Human respirovirus 3; test: Concentration required to inhibit parainfluenza-3 induced cytopathicity in Vero cells by 50%; format: functional, organism-based; conditions: Human respirovirus 3, Vero; summary of the method: as §1
[21] = tested on: MT4; test: Concentration required to reduce the viability of mock-infected MT-4 cells by 50%; format: functional; conditions: Homo sapiens
Summary of the method: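 Mock-infected MT-4 cells were exposed to compound. CC50 is the concentration that reduced cell viability by 50%. Values are means of two separate experiments.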

[22] = tested on: Vaccinia virus; test: Concentration required to inhibit Vaccinia induced cytopathicity in E6SM cells by 50%; format: functional, organism-based; conditions: Orthopoxvirus vaccinia
[23] = tested on: E6SM; test: Minimum cytotoxic concentration required to cause a microscopically detectable alteration of normal cell morphology in E6SM cells; format: functional, Homo sapiens; summary of the method: as §3
[24] = tested on: Sindbis virus; test: Concentration required to inhibit Sindbis induced cytopathicity in Vero cells by 50%; format: functional, organism-based; summary of the method: as §1
[25] = tested on: Junin virus; test: Concentration required to inhibit Junin induced cytopathicity in Vero cells by 50%; format: functional, organism-based; conditions: Mammarenavirus juninense
[26] = tested on: Human immunodeficiency virus 1; test: Concentration required to inhibit by 50% syncytium formation between MOLT-4 cells and HIV-1(IIIB); format: functional, organism-based; conditions: Human immunodeficiency virus 1, MOLT-4; summary of the method: as §4
[27] = tested on: Human immunodeficiency virus 1; test: Inhibitory concentration required to inhibit HIV-induced cytopathicity in CEM-4 cells by 50% based in the MTT assay; Not active; format: functional, organism-based

SMILES	IC50 [1] [µg/mL]	IC50 [2] [µg/mL]	IC50 [3] [µg/mL]	CC50 [4] [µg/mL]	IC50 [5] [µg/mL]	IC50 [6] [µg/mL]	IC50 [7] [µg/mL]	MMC [8] [µg/mL]	IC50 [9] [µg/mL]	IC50 [10] [µg/mL]	IC50 [11] [µg/mL]	MMC [12] [µg/mL]	MMC [13] [µg/mL]	IC50 [14] [µg/mL]	IC50 [15] [µg/mL]	IC50 [17] [µg/mL]	IC50 [18] [µg/mL]	IC50 [19] [µg/mL]	IC50 [20] [µg/mL]	CC50 [21] [µg/mL]	other results
CCCCCCCCCCCCSCCCCCCCCCCCCCCCCCCCCCCCCCCCCCCCCC(=O)N(CC)CCCCCCCCCCC(=O)[O-].[Na+]	> 200	> 20	> 40	27	> 29	> 200	20	>50	> 200	> 200	> 200	>200	>200	50	9	9	> 16	> 40	> 200	30	IC50 [16]: > 11 µg/mL; IC50 [22]: > 40 µg/mL; MMC [23]: 100 µg/mL; IC50 [24]: > 200 µg/mL; IC50 [25]: 20 µg/mL; IC50 [26]: 30 µg/mL
CCCCCCCCCCCCSCCCCCCCCCCC(=O)N(C)CCCCCCCCCCC(=O)[O-].[Na+]	> 200	> 50	> 200	> 200	70	> 200	70	>50	> 200	> 200	> 200	>200	>200	150	> 50	> 50	28	> 200	> 200	128	IC50 [27]: Not Active; IC50 [22]: > 200 µg/mL; MMC [23]: >400 µg/mL; IC50 [24]: > 200 µg/mL; IC50 [25]: > 50 µg/mL; IC50 [26]: 150 µg/mL
CCCCCCCCCCCCSCCCCCCCCCCCCC(=O)NCCCCCCCCCCC(=O)NCCC(=O)[O-].[Na+]	> 200	50	20	42	12	> 200	20	>50	> 200	20	> 200	>200	>200	10	25	20	3	> 200	> 200	> 250	IC50 [27]: Not Active; IC50 [22]: > 200 µg/mL; MMC [23]: >200 µg/mL; IC50 [24]: > 200 µg/mL; IC50 [25]: 43 µg/mL; IC50 [26]: 10 µg/mL
